Measured values: ChEMBL document CHEMBL5653617, “Inhibition of BRD4 attenuates tumor cell self-renewal and suppresses stem cell signaling in MYC driven medulloblastoma” (Oncotarget, 2014)
Active and inactive are the calls of the source.

Key:
D458 Med = assay: Antiproliferative activity in human D458 Med cells assessed as inhibition of cell growth at 300 nM by flow cytometry analysis; assay type: functional, cell-based
In short: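 ViaCount flow cytometric cell count. Cells seeded in medium, DMSO or drug added 24 h later, cultured a further 48 h. Cells then pelleted, washed, stained with Viacount reagent and counted on a Guava cytometer. Vehicle control DMSO.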

Daoy [1] = assay: Induction of cell cycle arrest in human Daoy cells assessed as accumulation of cells at G1 phase at 300 nM incubated for 48 hrs by flow cytometry analysis (reference value: 50.67 +/- 3.19%); assay type: functional
D425 Med [2] = assay: Induction of cell cycle arrest in human D425 Med cells assessed as S phase cells at 300 nM incubated for 48 hrs by flow cytometry analysis (reference value: 28.96 +/- 0.89%); assay type: functional
Daoy [3] = assay: Induction of cell cycle arrest in human Daoy cells assessed as S phase cells at 300 nM incubated for 48 hrs by flow cytometry analysis (reference value: 15.39 +/- 1.73%); assay type: functional
D425 Med [4] = assay: Induction of cell cycle arrest in human D425 Med cells assessed as G2/M phase cells at 300 nM incubated for 48 hrs by flow cytometry analysis (reference value: 37 +/- 0.47%); assay type: functional
Daoy [5] = assay: Suppression of human Daoy cells self-renewal cultured in serum free condition assessed as reduction in formation of new neurosphere at 300 nM; assay type: functional, cell-based
In short: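 Cells grown as neurospheres in serum-free medium for 48 h, dissociated, and seeded in a limiting dilution from 1000 to 1 cell/well, with 300 nM drug or DMSO. After 7 days in serum-free culture, neurospheres per well counted and plotted against cells seeded.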

Daoy [6] = assay: Induction of senescence in human Daoy cells assessed as increase in beta-galactosidase level at 75 to 300 nM measured after 7 days by staining based analysis; assay type: functional, cell-based; conditions: dose 75-300 nM, time 7.0 day
In short: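 Daoy cells treated with 75 or 300 nM drug or DMSO. Senescence-associated β-galactosidase staining performed after 7 days. Positive cells counted per high power field.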

Daoy [7] = assay: Induction of senescence in human Daoy cells assessed as increase in p21 protein expression at 300 nM by immunoblot analysis; assay type: functional, cell-based
In short: (§1)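 Protein lysates prepared in RIPA buffer with protease inhibitors. Standard western blot with HRP-conjugated secondary antibodies and chemiluminescent detection.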

Daoy [8] = assay: Induction of senescence in human Daoy cells assessed as increase in p27 protein expression at 300 nM by immunoblot analysis; assay type: functional, cell-based; in short: as §1
Daoy [9] = assay: Induction of senescence in human Daoy cells assessed as decrease in phosphorylated RB protein expression at 300 nM by immunoblot analysis; assay type: functional, cell-based; in short: as §1
Daoy [10] = assay: Antitumor activity against human Daoy cells xenografted in athymic nude mice assessed as reduction in tumor growth at 50 mg/kg, ip administered 5 days a week for 4 weeks and measured after 20 days; assay type: functional, organism-based; conditions: time 48.0 day
In short: (§2)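 Daoy cells (1.0×10^7 in PBS) injected into the flank of athymic nude mice. Dosing began once tumors were palpable, at a mean of 52 days post inoculation. 50 mg/kg i.p. or DMSO vehicle given 5 days/week for 4 weeks, n=10, with tumors followed a further 20 days. Volume by caliper as π/6 × L × W × H. Body weight recorded 3 times weekly.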

[11] = Toxicity in athymic nude mouse xenografted with human Daoy cells assessed as change in body weight at 50 mg/kg, ip administered 5 days a week for 4 weeks and measured after 20 days; assay type: organism-based; conditions: in vivo, 1152 h, time 48 day; in short: as §2
Daoy [12] = assay: In vivo inhibition of BRD4 in athymic nude mouse xenografted with human Daoy cells assessed as reduction in SOX2 mRNA expression in tumor at 50 mg/kg, ip measured after 5 days by RT-qPCR analysis; assay type: functional, organism-based; conditions: time 5.0 day
In short: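 Xenograft tumors from mice dosed 50 mg/kg i.p. or DMSO vehicle, n = 3 each. SOX2 mRNA measured by TaqMan qPCR with ΔΔCt quantitation, in triplicate.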

Daoy [13] = assay: Downregulation of CENPF gene expression in human Daoy cells at 300 nM by GSEA method; assay type: functional, cell-based
In short: (§3)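 Daoy cells treated with DMSO or 300 nM drug. RNA extracted and hybridized to Affymetrix HG-ST2.0 arrays. Analysis in R/Bioconductor with gene set enrichment analysis. Regulated transcripts defined as p < 0.05, FDR < 0.05, fold change < 0.67 (down) or > 1.5 (up).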

Daoy [14] = assay: Downregulation of CDC25B gene expression in human Daoy cells at 300 nM by GSEA method; assay type: functional, cell-based; in short: as §3
Daoy [15] = assay: Downregulation of MYBL2 gene expression in human Daoy cells at 300 nM by GSEA method; assay type: functional, cell-based; in short: as §3
[16] = biological target: Bromodomain-containing protein 4 (Homo sapiens) (UniProt O60885); conditions: Daoy, dose 300.0 nM
[17] = biological target: Bromodomain-containing protein 4 (Homo sapiens) (UniProt O60885); conditions: D283 Med, dose 300.0 nM
[18] = biological target: Bromodomain-containing protein 4 (Homo sapiens) (UniProt O60885); conditions: D425 Med, dose 300.0 nM
[19] = biological target: Bromodomain-containing protein 4 (Homo sapiens) (UniProt O60885); conditions: UW228, dose 300.0 nM
[20] = biological target: Bromodomain-containing protein 4 (Homo sapiens) (UniProt O60885); conditions: D283 Med, dose 300.0 nM; remark: listed apart in the source
[21] = biological target: Bromodomain-containing protein 4 (Homo sapiens) (UniProt O60885); conditions: D458 Med, dose 300.0 nM
[22] = biological target: Bromodomain-containing protein 4 (Homo sapiens) (UniProt O60885); conditions: D425 Med, dose 300.0 nM; remark: listed apart in the source
[23] = biological target: Bromodomain-containing protein 4 (Homo sapiens) (UniProt O60885); conditions: Daoy, dose 100.0 nM, time 24-72 hrs, TDE = time-dependent effect
[24] = biological target: Bromodomain-containing protein 4 (Homo sapiens) (UniProt O60885); conditions: Daoy, dose 300.0 nM; remark: listed apart in the source
[25] = biological target: Bromodomain-containing protein 4 (Homo sapiens) (UniProt O60885); conditions: Daoy, dose 300.0 nM; remark: listed apart in the source
[26] = biological target: Bromodomain-containing protein 4 (Homo sapiens) (UniProt O60885); conditions: Daoy, dose 300.0 nM; remark: listed apart in the source
[27] = biological target: Bromodomain-containing protein 4 (Homo sapiens) (UniProt O60885); conditions: D283 Med, dose 300.0 nM; remark: listed apart in the source
[28] = biological target: Bromodomain-containing protein 4 (Homo sapiens) (UniProt O60885); conditions: D425 Med, dose 300.0 nM; remark: listed apart in the source
[29] = biological target: Bromodomain-containing protein 4 (Homo sapiens) (UniProt O60885); conditions: D425 Med, dose 300.0 nM; remark: listed apart in the source
[30] = biological target: Bromodomain-containing protein 4 (Homo sapiens) (UniProt O60885); conditions: D458 Med, dose 300.0 nM; remark: listed apart in the source

## Cc1sc2c(c1C)C(c1ccc(Cl)cc1)=N[C@@H](CC(=O)OC(C)(C)C)c1nnc(C)n1-2
D458 Med
  Activity: Active
Daoy [1]
  Activity: 79.416%
D425 Med [2]
  Activity: 28.636%
Daoy [3]
  Activity: 3.736%
D425 Med [4]
  Activity: 31%
Daoy [5]
  Activity: Active
Daoy [6]
  Activity: Active
Daoy [7]
  Activity: Active
Daoy [8]
  Activity: Active
Daoy [9]
  Activity: Active
Daoy [10]
  Activity: Active
[11]
  Activity: Non-Toxic
Daoy [12]
  inhibition: Active
Daoy [13]
  Activity: Active
Daoy [14]
  Activity: Active
Daoy [15]
  Activity: Active
[16]
  inhibition: Active
[17]
  inhibition: Active
[18]
  inhibition: Active
[19]
  inhibition: Active
[20]
  inhibition: Active
[21]
  inhibition: Active
[22]
  inhibition: Active
[23]
  inhibition: Tde
[24]
  inhibition: Active
[25]
  inhibition: Active
[26]
  inhibition: Active
[27]
  inhibition: Active
[28]
  inhibition: Active
[29]
  inhibition: Active
[30]
  inhibition: Active
